Activity calls are given as the source filed them.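 Rule for the calls, unless noted: active = fluorescence slope higher than the sample average by over 3 SD (cut at about -0.22 in these data, passing the limit was not always enough); inactive = the rest.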
Legend:
[1] = inhibitors of TNFa-induced NFkB p65 translocation, primary screen, imaging, HUVEC, MLSMR starter and 10KST1 sets (AID 438;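 active = inhibition above 20% together with a positive visual image hit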;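 note: compound added about 3h40 before a 20 min TNFalpha stimulation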;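 for inhibition: signal is the nuclear over cytoplasmic p65 intensity ratio per well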); settings: HUVEC TNFa-induced p65 nuclear translocation; cell count: measured here: nuclei count (cytotoxicity indicator), at 2.08 µM; inhibition: at 2 µM, stronger effect = higher value, 0% TNFa-plus-vehicle, 100% no-TNFa wells
[2] = inhibitors of mutant huntingtin aggregation, primary screen, imaging, exon1htt(103Q)mCFP cells, high-content imaging (AID 483;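 active = visual image review flags a hit and inhibition of aggregation exceeds 20%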;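 note: compound exposure lasted 3 days before fixation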;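 for nuclei count: percent of the per-plate median nuclei count of sample wells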); settings: exon1htt(103Q)mCFP cell line, aggregate imaging, at 2 µM; inhibition of aggregation: stronger effect = higher value; nuclei count: measured here: cell count, toxicity
[3] = inhibitors of E-selectin induction by TNFa, primary screen, imaging, HUVEC, immunofluorescence, MLSMR starter and 10KST1 sets (AID 487;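 active = visually confirmed hit in the image check and inhibition above 20%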;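 for inhibition: signal is fraction of cell area covered by stained E-selectin grains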;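 for nuclei count: 100% = median nuclei count of all wells on the same plate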); settings: HUVEC TNFalpha-induced E-selectin immunofluorescence imaging, at 2 µM; inhibition: stronger effect = higher value; nuclei count: measured here: cell number, toxicity
[4] = target: Voltage-gated potassium channel subunit beta-2 (Rattus norvegicus) (UniProt P62483); experiment: KvBeta enzyme negative modulators, primary screen, biochemical, NADPH fluorescence (AID 622); settings: recombinant KvBeta, 4-cyanobenzaldehyde reduction, at 10 µM, stronger effect = higher value;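 note: slope of raw intensity against log time taken from 70 to 1610 s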
[5] = target: Voltage-gated potassium channel subunit beta-2 (Rattus norvegicus) (UniProt P62483); experiment: KvBeta positive modulators, primary screen, biochemical, NADPH fluorescence (AID 623;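 active = NADPH fluorescence slope more negative than the mean of all samples by about 3 SD, 99.7% confidence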;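 note: fluorescence intensity change per second fitted from 20 to 320 s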); settings: Recombinant KvBeta, NADPH fluorescence decrease slope, 10 min; at 10 µM; stronger effect = lower value
[6] = target: Alpha-2C adrenergic receptor (Homo sapiens) (UniProt P18825); experiment: modulators of alpha2C/GIRK thallium flux, primary screen, cell-based, HEK293 alpha2C/GIRK1/2 (AID 624;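 active = fluorescence slope after compound addition differing from the mean of all screened samples at 99.7% confidence, in either direction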;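 note: slope of fluorescence ratio to pre-addition baseline per second over 15 to 24 s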); settings: thallium flux BTC fluorescence, at 10 µM, actives lie on both sides
[7] = inhibitors of larval lipid processing in zebrafish, primary screen, whole organism, PED6 fluorescence, gall bladder and intestine (AID 686;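 active = a full or partial loss of lipid-probe fluorescence in the fish gall bladder, intestine or both, judged by eye; inactive = no fluorescence loss, or compound toxic to the fish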;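 note: larvae 5 to 7 days old with five fish per well; signal comes from phospholipase A2 cleavage of quenched PED6 carried via bile; overnight exposure to compound and PED6 before scoring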); settings: Zebrafish larvae PED6 lipid processing, fluorescence scoring; screened at 20 µM (by protocol)
Procedure, shortened: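 Test system – live zebrafish larvae aged 5-7 days, whole organism · Buffer or medium – E3 fish medium · Reagent – quenched phospholipase substrate PED6, 100 nM final, ingested by larvae · Doses – 20 µM single dose · Incubation – overnight compound and PED6 incubation · Technique – visual fluorescence microscopy scoring of gall bladder, gut · Read-out basis – visual per-well fluorescence inhibition score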

[8] = inhibitors of Sendai virus-induced IRF3 signaling, primary screen, TLR/RLR signaling modifier project, cell-based, Sendai virus stimulus, luciferase, 10K MLSCN set (AID 602276;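 active = inhibition at or above 50% at 10 µM; inactive = inhibition below 50%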;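 note: firefly luciferase from ISG56 promoter only with Renilla not read in this screen; 0% = Sendai virus plus DMSO and 100% = medium plus DMSO without virus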); settings: HEK293 RL24 IRF3 luciferase reporter, at 10 µM, stronger effect = higher value
[9] = inhibitors of poly I:C-induced TLR3 signaling, primary screen, cell-based, poly I:C stimulus, luciferase, 10K MLSCN set (AID 602277;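 active = inhibition of the reporter signal at or above 50%; inactive = inhibition below 50%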); settings: HEK293-TLR3 RL24 IRF3 luciferase reporter, at 10 µM, stronger effect = higher value

Sequence of Voltage-gated potassium channel subunit beta-2 (Rattus norvegicus) (P62483 whole entry, looked up): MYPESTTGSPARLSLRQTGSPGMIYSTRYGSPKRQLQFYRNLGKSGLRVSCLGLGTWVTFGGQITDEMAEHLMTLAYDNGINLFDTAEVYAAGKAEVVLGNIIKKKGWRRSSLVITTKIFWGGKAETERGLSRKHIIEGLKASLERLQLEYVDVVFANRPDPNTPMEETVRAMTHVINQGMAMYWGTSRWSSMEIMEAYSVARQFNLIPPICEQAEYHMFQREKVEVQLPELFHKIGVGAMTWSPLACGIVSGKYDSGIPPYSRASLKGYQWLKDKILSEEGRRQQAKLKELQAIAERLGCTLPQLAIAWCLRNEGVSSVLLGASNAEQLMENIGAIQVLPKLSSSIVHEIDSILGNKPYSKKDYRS
Sequence of Alpha-2C adrenergic receptor (Homo sapiens) (P18825 whole entry, looked up): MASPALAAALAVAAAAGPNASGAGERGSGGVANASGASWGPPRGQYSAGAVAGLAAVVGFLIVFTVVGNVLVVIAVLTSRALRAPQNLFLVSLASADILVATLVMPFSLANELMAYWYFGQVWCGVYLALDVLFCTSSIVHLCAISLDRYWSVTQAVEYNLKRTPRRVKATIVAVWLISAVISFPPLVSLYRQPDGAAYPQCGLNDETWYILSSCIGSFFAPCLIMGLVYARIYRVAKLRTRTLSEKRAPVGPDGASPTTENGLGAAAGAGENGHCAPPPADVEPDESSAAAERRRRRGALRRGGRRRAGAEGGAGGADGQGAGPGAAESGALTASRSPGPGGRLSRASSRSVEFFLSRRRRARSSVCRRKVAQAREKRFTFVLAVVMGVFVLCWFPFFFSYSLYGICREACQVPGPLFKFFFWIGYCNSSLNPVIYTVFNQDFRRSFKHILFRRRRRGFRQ

Compound	cell count [1]	inhibition [1]	inhibition of aggregation [2]	nuclei count [2]	inhibition [3]	nuclei count [3]	fluorescence slope [4]	NADPH fluorescence slope [5]	slope [6]	outcome [7]	inhibition [8]	inhibition [9]
CN(C)c1ccc(C2C3=C(CCCC3=O)OC3=C2C(=O)CCC3)cc1	571	-6.3% (inactive)	8.9% (inactive)	112%	-20.9% (inactive)	110%	-0.37 (inactive)	-5.2e-05 (inactive)	0.00729 (inactive)	inactive	14.3% (inactive)	17% (inactive)
COC(=O)c1ccccc1NC(=O)CN1CCC(n2nnc3cc(F)ccc32)CC1	488	6% (inactive)	-5.5% (inactive)	103%	35% (inactive)	91.3%	-0.453 (inactive)	-4.1e-05 (inactive)	0.00532 (inactive)	inactive	15.8% (inactive)	25.9% (inactive)
COc1ccc(-c2nnc(SCc3nnc(-c4ccc(Cl)cc4)o3)n2-c2ccccc2)cc1	565	-13.6% (inactive)	12.1% (inactive)	106%	17.2% (inactive)	138%	-0.398 (inactive)	-6.2e-05 (inactive)	0.00535 (inactive)	inactive	-45% (inactive)	-62.8% (inactive)
Cc1cn(C2CC3OCC3O2)c(=O)[nH]c1=O (centres undefined)	381	2.5% (inactive)	0.6% (inactive)	98.5%	30.5% (inactive)	98.4%	-0.399 (inactive)	1.2e-05 (inactive)	0.00591 (inactive)	inactive	-0.457% (inactive)	5.51% (inactive)
CCOC(=O)c1[nH]c2ccc(C)cc2c1NC(=O)CN1CCCCC1	672	13.7% (inactive)	5.6% (inactive)	93.3%	-12% (inactive)	87.9%	-0.349 (inactive)	-2.6e-05 (inactive)	0.00444 (inactive)	inactive	13.3% (inactive)	14.1% (inactive)
O=C1CCC(C(=O)N(Cc2ccco2)C2(C(=O)NC3CCCC3)CCCCC2)N1 (centres undefined)	428	-6.8% (inactive)	-16.4% (inactive)	116%	-39.9% (inactive)	139%	-0.428 (inactive)	4.8e-06 (inactive)	0.00488 (inactive)	inactive	5.55% (inactive)	13.4% (inactive)
Cc1nnc(SCc2nnc(-c3ccccc3Br)o2)n1-c1ccccc1	730	14.5% (inactive)	38.5% (inactive)	87.5%	-59.5% (inactive)	93.8%	-0.455 (inactive)	-4e-05 (inactive)	0.00597 (inactive)	inactive	6.33% (inactive)	8.93% (inactive)
c1cnc(NCCNc2ncccn2)nc1	709	-5% (inactive)	11.9% (inactive)	132%	-57.1% (inactive)	124%	-0.346 (inactive)	-4.1e-05 (inactive)	0.00555 (inactive)	inactive	5.48% (inactive)	2.33% (inactive)
CCn1c(=N)n(CC(=O)c2ccco2)c2ccccc21	407	-11.8% (inactive)	22.6% (inactive)	68%	52.9% (active)	83.4%	-0.391 (inactive)	-5.5e-05 (inactive)	0.00452 (inactive)	inactive	4.56% (inactive)	2.85% (inactive)
COc1ccc(S(=O)(=O)Nc2ccc(Cl)cn2)c(C)c1C	482	-29.6% (inactive)	-3.5% (inactive)	62%	-46.8% (inactive)	98.5%	-0.387 (inactive)	-4.6e-05 (inactive)	0.00866 (inactive)	inactive	11.2% (inactive)	1.09% (inactive)
COc1ccccc1N1CCN(C(=O)c2cc(-c3ccc(Cl)c(Cl)c3)on2)CC1	430	5.1% (inactive)	-5.8% (inactive)	97.3%	-17.9% (inactive)	102%	-0.407 (inactive)	-7.4e-05 (inactive)	0.00441 (inactive)	inactive	1.29% (inactive)	-2.55% (inactive)
CCN(CC)c1ccc(C(=O)n2cnc3ccccc32)cc1	461	12.1% (inactive)	7.1% (inactive)	95.4%	-306% (inactive)	128%	-0.284 (inactive)	-3.9e-05 (inactive)	0.00386 (inactive)	inactive	25.3% (inactive)	-37.1% (inactive)
CC(=O)NC(C)C(=O)OCc1ccc(Cl)cc1Cl (centres undefined)	478	-21.6% (inactive)	-3.7% (inactive)	74.8%	-22.9% (inactive)	134%	-0.467 (inactive)	-5.2e-05 (inactive)	0.00444 (inactive)	inactive	10.8% (inactive)	12.4% (inactive)
Cc1nnc(SCc2cccc(Oc3ccccc3)c2)n1N	701	-4.2% (inactive)	2.8% (inactive)	108%	-59.1% (inactive)	105%	-0.384 (inactive)	-3e-05 (inactive)	0.00543 (inactive)	inactive	-4.43% (inactive)	98.8% (active)
COC(=O)CSc1nnc(-c2ccc(OC)cc2OC)o1	609	6.3% (inactive)	6.1% (inactive)	109%	44.6% (inactive)	90.8%	-0.397 (inactive)	-5.2e-05 (inactive)	0.00519 (inactive)	inactive	13.1% (inactive)	10.4% (inactive)
COc1ccc(CCN2C(=O)CC(N3CCN(S(=O)(=O)c4ccccc4)CC3)C2=O)cc1 (centres undefined)	666	11.3% (inactive)	19.5% (inactive)	106%	69.9% (active)	110%	-0.483 (inactive)	-8.5e-06 (inactive)	0.0045 (inactive)	inactive	11.6% (inactive)	6.07% (inactive)
Clc1ccc(OCc2nnc(SCCN3CCCCC3)n2Cc2ccco2)cc1	587	-2.7% (inactive)	6% (inactive)	98.8%	45.2% (inactive)	88.3%	-0.28 (inactive)	-1.2e-05 (inactive)	0.00483 (inactive)	active; no signal in gallbladder and intestine	8.16% (inactive)	13.8% (inactive)
COCCn1c(C)cc(C(=O)COC(=O)c2ccc(N3CCCC3=O)cc2)c1C	527	-16.9% (inactive)	12.8% (inactive)	97.9%	26.9% (inactive)	103%	-0.329 (inactive)	-7.1e-05 (inactive)	0.00515 (inactive)	inactive	14.7% (inactive)	26.1% (inactive)
Cc1ccc2c(c1C)NC(C(=O)O)C1CC=CC21 (centres undefined)	371	1.6% (inactive)	-10.5% (inactive)	77.6%	-11.4% (inactive)	114%	-0.373 (inactive)	-2.5e-05 (inactive)	0.00434 (inactive)	inactive	13.7% (inactive)	18.5% (inactive)
O=C(CN1CCN(c2nc(-c3ccc(Cl)cc3)cs2)CC1)NCc1ccco1	638	-7.3% (inactive)	9.3% (inactive)	90.1%	-53.5% (inactive)	108%	-0.463 (inactive)	-3.9e-05 (inactive)	0.00435 (inactive)	inactive	-3.86% (inactive)	98.3% (active)
COc1cc(C)c(Br)cc1S(=O)(=O)N1CCOCC1	397	6.3% (inactive)	3.4% (inactive)	106%	-68.9% (inactive)	126%	-0.461 (inactive)	-4.2e-05 (inactive)	0.00698 (inactive)	inactive	11.9% (inactive)	4.48% (inactive)
O=C(Nc1cccnc1)Nc1ccc(F)c(Cl)c1	347	11.8% (inactive)	-11.4% (inactive)	94.2%	-15.8% (inactive)	107%	-0.517 (inactive)	1.7e-05 (inactive)	0.00552 (inactive)	inactive; toxic	-39.2% (inactive)	-103% (inactive)
O=C(Cc1nc2ccccc2s1)c1ccc(O)cc1O	322	1.1% (inactive)	-15.5% (inactive)	88.3%	-98.2% (inactive)	124%	-0.391 (inactive)	-0.000109 (inactive)	0.00457 (inactive)	inactive	-33.1% (inactive)	-88.7% (inactive)
COc1ccc(NC(=O)N2CCC(c3nc(-c4cccs4)no3)CC2)cc1	486	-35.7% (inactive)	1.4% (inactive)	56.4%	-41.5% (inactive)	102%	-0.36 (inactive)	-5.2e-05 (inactive)	0.00458 (inactive)	inactive	-1.92% (inactive)	-22% (inactive)
COc1ccc(NC(=O)Nc2ccccc2C)c(OC)c1	371	1.5% (inactive)	-3.2% (inactive)	107%	-31.1% (inactive)	116%	-0.379 (inactive)	-7.9e-05 (inactive)	0.00603 (inactive)	inactive	6.08% (inactive)	12.1% (inactive)
COc1ccc(C)cc1-n1nnnc1SC/C(O)=C(\C#N)c1nc2ccccc2[nH]1	614	5.1% (inactive)	-491% (inactive)	42.2%	-42.5% (inactive)	104%	-0.431 (inactive)	-3.4e-05 (inactive)	0.00627 (inactive)	active; weak signal in gallbladder only	15.6% (inactive)	27% (inactive)
O=C(c1cnn2c(C(F)F)cc(-c3ccccc3)nc12)N1CCN2CCCC2C1 (centres undefined)	223	-3.7% (inactive)	13% (inactive)	100%	-87.1% (inactive)	129%	-0.251 (inactive)	-1.6e-05 (inactive)	0.00468 (inactive)	inactive	15.8% (inactive)	32.7% (inactive)

From PubChem BioAssay
